Assay results reported in ChEMBL document CHEMBL1687712, “Antiviral effects of lamivudine, emtricitabine, adefovir dipivoxil, and tenofovir disoproxil fumarate administered orally alone and in combination to woodchucks with chronic woodchuck hepatitis virus infection” (Antimicrob Agents Chemother, 2008).
Active and inactive are the calls of the source. No cut-off for these calls is given here.

Tests used:
Marmota monax [1] = assay: Toxicity in Woodchuck hepatitis virus infected woodchuck assessed as increase of liver sorbitol dehydrogenase activity at 15 mg/kg, po qd measured on 4 to 24 weeks on 48 week study; type: organism-based; design: dose 15 mg/kg, route oral; settings: in vivo
Method in brief: (§1)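 Woodchucks chronically infected with WHV, 5 per group, received oral drug once daily in liquid diet for 48 weeks; placebo got diet only. Serum chemistry (GGT, ALP, ALT, AST, SDH, among others) was run 2 weeks pretreatment, at week 0, every other week to week 12, then monthly to week 48. Sampling continued at 2, 4, 6, 8 and 12 weeks post-treatment.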

[2] = tested on: Woodchuck hepatitis virus; assay: Antiviral activity against Woodchuck hepatitis virus infected in woodchuck assessed as reduction of viral RNA level per ug of total cell DNA at 15 mg/kg, po qd for 48 weeks measured on 60th week (reference value: 27 pg); type: functional
Method in brief: (§2)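 Chronic WHV-carrier woodchucks, 5 per group, 15 mg/kg/day oral once daily for 48 weeks in liquid diet. Needle liver biopsies were snap-frozen in liquid nitrogen and stored at −70°C. Hepatic WHV DNA replicative intermediates were quantified by Southern blot (pg/μg total cell DNA) and WHV RNA by Northern blot; group means ± SD were compared with pretreatment and placebo.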

Marmota monax [3] = assay: Toxicity in Woodchuck hepatitis virus infected woodchuck assessed as increase of liver alkaline phosphatase activity at 15 mg/kg, po qd for 48 weeks; type: organism-based; design: dose 15 mg/kg, route oral; settings: in vivo, 8064 h; method in brief: as §1
[4] = tested on: Woodchuck hepatitis virus; assay: Antiviral activity against Woodchuck hepatitis virus infected in woodchuck assessed as absent of lesion in lobular hepatitis at 15 mg/kg, po qd measured on 36th week on 48 weeks study; type: functional, organism-based; design: dose 15 mg/kg
Method in brief: (§3)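 Chronic WHV-carrier adult woodchucks (inoculated at 3 days of age), 5 per group, dosed orally once daily for 48 weeks by dose syringe, drug in saline suspended in semisynthetic liquid diet; placebo is diet alone. Ultrasound-guided needle liver biopsies under ketamine/xylazine, formalin-fixed, H&E stained; portal and lobular hepatitis graded 0 (absent) to 4 (most severe).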

[5] = tested on: Woodchuck hepatitis virus; assay: Antiviral activity against Woodchuck hepatitis virus infected in woodchuck assessed as absent of lobular in portal hepatitis at 15 mg/kg, po qd for 48 weeks; type: functional, organism-based; design: dose 15 mg/kg
Method in brief: (§4)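 Adult chronic WHV-carrier woodchucks (neonatally inoculated), 5 per group, given drug once daily by dose syringe in semisynthetic liquid diet, for 48 weeks; placebo got diet alone. Ultrasound-guided needle liver biopsies under ketamine/xylazine anesthesia at pretreatment, weeks 12, 36, 48 and 12 weeks post-withdrawal. Biopsies were formalin-fixed, paraffin-embedded and H&E stained. Portal and lobular hepatitis were graded 0 (absent) to 4 (most severe).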

Marmota monax [6] = assay: Toxicity in Woodchuck hepatitis virus infected woodchuck assessed as increase of serum gamma-glutamyltransferase activity at 15 mg/kg, po qd for 48 weeks; type: organism-based; design: dose 15 mg/kg, route oral; settings: in vivo, 8064 h; method in brief: as §1
[7] = tested on: Woodchuck hepatitis virus; assay: Antiviral activity against Woodchuck hepatitis virus infected in woodchuck assessed as reduction of viral DNA replicative intermediate level per ug of total cell DNA at 15 mg/kg, po qd for 48 weeks measured on 60th week (reference value: 979 pg); type: functional; method in brief: as §2
[8] = tested on: Woodchuck hepatitis virus; assay: Antiviral activity against Woodchuck hepatitis virus infected in woodchuck assessed as reduction of viral antigen level in serum at 15 mg/kg, po qd measured on 12th week on 48 weeks study (reference value: 4.3 +/- 1.5 log10 ng/ml); type: functional
[9] = tested on: Woodchuck hepatitis virus; assay: Antiviral activity against Woodchuck hepatitis virus infected in woodchuck assessed as reduction of viral DNA replicative intermediate level per ug of total cell DNA at 15 mg/kg, po qd measured on 12th week on 48 weeks study (reference value: 1495 +/- 890 pg); type: functional; method in brief: as §2
Marmota monax [10] = assay: Toxicity in Woodchuck hepatitis virus infected woodchuck assessed as increase of liver alanine aminotransferase activity at 15 mg/kg, po qd measured on 4 to 24 weeks on 48 week study; type: organism-based; design: dose 15 mg/kg, route oral; settings: in vivo; method in brief: as §1
[11] = tested on: Woodchuck hepatitis virus; assay: Antiviral activity against Woodchuck hepatitis virus infected in woodchuck assessed as frequency of hepatocytes expressing viral antigen at 15 mg/kg, po qd for 48 weeks measured on 60th week; type: functional, Hepatocyte
Method in brief: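 Chronic WHV-carrier woodchucks, 5 per group, given 15 mg/kg/day orally once daily for 48 weeks in liquid diet; placebo is diet alone. Liver biopsies at pretreatment, weeks 12, 36, 48 and 12 weeks after withdrawal. Cytoplasmic WHsAg staining scored 0–4: 1 ≤1%, 2 ≤2%, 3 ≤5%, 4 ≥10% of hepatocytes.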

[12] = tested on: Woodchuck hepatitis virus; assay: Antiviral activity against Woodchuck hepatitis virus infected in woodchuck assessed as reduction of viral antigen positive hepatocytes at 15 mg/kg, po qd for 48 weeks study (reference value: 35 +/- 27 %); type: functional, Hepatocyte; design: scale not given: the % may be the effect or the level left
Method in brief: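 Chronic WHV-carrier woodchucks, 5 per group, 15 mg/kg/day oral once daily for 48 weeks in liquid diet. Liver biopsies were taken at pretreatment, weeks 12, 36, 48 and week 60. Percentage of hepatocytes positive for WHcAg was given as group mean ± SD and compared with pretreatment and placebo.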

[13] = tested on: Woodchuck hepatitis virus; assay: Antiviral activity against Woodchuck hepatitis virus infected in woodchuck assessed as reduction of viral RNA level per ug of total cell DNA at 15 mg/kg, po qd for 48 weeks (reference value: 34 +/- 20 pg); type: functional; method in brief: as §2
[14] = tested on: Woodchuck hepatitis virus; assay: Antiviral activity against Woodchuck hepatitis virus infected in woodchuck assessed as absent of lesion in lobular hepatitis at 15 mg/kg, po qd for 48 weeks measured on 60th week; type: functional, organism-based; design: dose 15 mg/kg; method in brief: as §4
[15] = tested on: Woodchuck hepatitis virus; assay: Antiviral activity against Woodchuck hepatitis virus infected in woodchuck assessed as absent of lesion in portal hepatitis at 15 mg/kg, po qd measured on 36th week on 48 weeks study; type: functional, organism-based; design: dose 15 mg/kg; method in brief: as §3

Row | SMILES | Activity (Marmota monax [1]) | Activity [2] | Activity (Marmota monax [3]) | Activity [4] | Activity [5] | Activity (Marmota monax [6]) | Activity [7] | Activity [8] | Activity [9] | Activity (Marmota monax [10]) | Activity [11] | Activity [12] | Activity [13] | Activity [14] | Activity [15]
1 | CC(C)(C)C(=O)OCOP(=O)(COCCn1cnc2c(N)ncnc21)OCOC(=O)C(C)(C)C [ADEFOVIR DIPIVOXIL] | Toxic | 46 pg | Toxic | Active | Active | Toxic | 1147 pg | 4.3 log10ng/ml | 330 pg | Toxic | 1% | 13% | 24 pg | Active | 
2 | CC(C)OC(=O)OCOP(=O)(CO[C@H](C)Cn1cnc2c(N)ncnc21)OCOC(=O)OC(C)C.O=C(O)/C=C/C(=O)O [TENOFOVIR DISOPROXIL FUMARATE] | Toxic | 34 pg | Toxic | Active |  | Toxic | 1374 pg | 3.4 log10ng/ml | 870 pg | Toxic | 2% | 26% | 31 pg |  | Active
